Experiments:
[1] = tested on: Cc1cn([C@H]2C[C@H](O)[C@@H](COP(=O)(O)OP(=O)(O)OP(=O)(O)O)O2)c(=O)[nH]c1=O; assay: Ratio of Kcat to Km for HIV1 Reverse transcriptase P119S/M184V mutant; conditions: Human immunodeficiency virus 1
[2] = tested on: Cc1cn([C@H]2C[C@H](O)[C@@H](COP(=O)(O)OP(=O)(O)OP(=O)(O)O)O2)c(=O)[nH]c1=O; assay: Activity of HIV1 Reverse transcriptase P119S/M184V mutant; conditions: Human immunodeficiency virus 1
[3] = tested on: Cc1cn([C@H]2C[C@H](O)[C@@H](COP(=O)(O)OP(=O)(O)OP(=O)(O)O)O2)c(=O)[nH]c1=O; assay: Activity of HIV1 Reverse transcriptase T165A/M184V mutant; conditions: Human immunodeficiency virus 1
[4] = tested on: Cc1cn([C@H]2C[C@H](O)[C@@H](COP(=O)(O)OP(=O)(O)OP(=O)(O)O)O2)c(=O)[nH]c1=O; assay: Ratio of Kcat to Km for HIV1 Reverse transcriptase T165A/M184V mutant; conditions: Human immunodeficiency virus 1
[5] = tested on: Human immunodeficiency virus type 1 reverse transcriptase (Human immunodeficiency virus 1), Q72547 [T165A,M184V]; assay: Ratio of Ki to Km for HIV1 Reverse transcriptase T165A/M184V mutant
In short: (§1)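 Steady-state inhibition of dTTP incorporation used 2.5 nM wild-type or mutant RT and 250 nM DNA/RNA 23-mer/36-mer primer/template. Apparent dTTP Km was measured across varied 4′-Ed4TTP or d4TTP to give Ki. Ki/Km(dTTP) served as the inhibition index.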

[6] = biological target: Human immunodeficiency virus type 1 reverse transcriptase (Human immunodeficiency virus 1, UniProt Q72547, T165A); assay: Inhibition of HIV1 Reverse transcriptase T165A mutant; in short: as §1
[7] = biological target: Human immunodeficiency virus type 1 reverse transcriptase (Human immunodeficiency virus 1) (UniProt Q72547); assay: Ratio of Ki to Km for wild-type HIV1 Reverse transcriptase; in short: as §1
[8] = biological target: Human immunodeficiency virus type 1 reverse transcriptase (Human immunodeficiency virus 1, UniProt Q72547, P119S); assay: Inhibition of HIV1 Reverse transcriptase P119S mutant; in short: as §1
[9] = tested on: Human immunodeficiency virus type 1 reverse transcriptase (Human immunodeficiency virus 1), Q72547 [M184V]; assay: Ratio of Ki to Km for HIV1 Reverse transcriptase M184V mutant; in short: as §1
[10] = biological target: Human immunodeficiency virus type 1 reverse transcriptase (Human immunodeficiency virus 1, UniProt Q72547, M184V/P119S/T165A); assay: Inhibition of HIV1 Reverse transcriptase P119S/T165A/M184V mutant; in short: as §1
[11] = biological target: Human immunodeficiency virus type 1 reverse transcriptase (Human immunodeficiency virus 1, UniProt Q72547, M184V); assay: Inhibition of HIV1 Reverse transcriptase M184V mutant; in short: as §1
[12] = tested on: Human immunodeficiency virus type 1 reverse transcriptase (Human immunodeficiency virus 1), Q72547 [P119S,T165A]; assay: Ratio of Ki to Km for HIV1 Reverse transcriptase P119S/T165A mutant; in short: as §1
[13] = biological target: Human immunodeficiency virus type 1 reverse transcriptase (Human immunodeficiency virus 1, UniProt Q72547); assay: Inhibition of wild-type HIV1 Reverse transcriptase
In short: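 Same steady-state dTTP incorporation reaction: 250 nM DNA 23-mer/RNA 36-mer primer/template, 2.5 nM RT, Tris-HCl pH 8.0/NaCl/MgCl2/DTT/BSA buffer, 37°C. The analog triphosphate inhibitor was added at various concentrations. Apparent dTTP Km was measured at each inhibitor level to derive Ki, and Ki/Km(dTTP) was used as an inhibition-efficiency index.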

[14] = tested on: Human immunodeficiency virus type 1 reverse transcriptase (Human immunodeficiency virus 1), Q72547 [P119S,M184V]; assay: Ratio of Ki to Km for HIV1 Reverse transcriptase P119S/M184V mutant; in short: as §1
[15] = biological target: Human immunodeficiency virus type 1 reverse transcriptase (Human immunodeficiency virus 1, UniProt Q72547, M184V/P119S); assay: Inhibition of HIV1 Reverse transcriptase P119S/M184V mutant; in short: as §1
[16] = biological target: Human immunodeficiency virus type 1 reverse transcriptase (Human immunodeficiency virus 1, UniProt Q72547, P119S/T165A); assay: Inhibition of HIV1 Reverse transcriptase P119S/T165A mutant; in short: as §1
[17] = tested on: Human immunodeficiency virus type 1 reverse transcriptase (Human immunodeficiency virus 1), Q72547 [T165A]; assay: Ratio of Ki to Km for HIV1 Reverse transcriptase T165A mutant; in short: as §1
[18] = biological target: Human immunodeficiency virus type 1 reverse transcriptase (Human immunodeficiency virus 1, UniProt Q72547, M184V/T165A); assay: Inhibition of HIV1 Reverse transcriptase T165A/M184V mutant; in short: as §1
[19] = tested on: Human immunodeficiency virus type 1 reverse transcriptase (Human immunodeficiency virus 1), Q72547 [P119S,T165A,M184V]; assay: Ratio of Ki to Km for HIV1 Reverse transcriptase P119S/T165A/M184V mutant; in short: as §1
[20] = tested on: Human immunodeficiency virus type 1 reverse transcriptase (Human immunodeficiency virus 1), Q72547 [P119S]; assay: Ratio of Ki to Km for HIV1 Reverse transcriptase P119S mutant; in short: as §1
[21] = tested on: Cc1cn([C@H]2C[C@H](O)[C@@H](COP(=O)(O)OP(=O)(O)OP(=O)(O)O)O2)c(=O)[nH]c1=O; assay: Activity of HIV1 Reverse transcriptase P119S/T165A/M184V mutant; conditions: Human immunodeficiency virus 1
[22] = tested on: Cc1cn([C@H]2C[C@H](O)[C@@H](COP(=O)(O)OP(=O)(O)OP(=O)(O)O)O2)c(=O)[nH]c1=O; assay: Ratio of Kcat to Km for HIV1 Reverse transcriptase P119S/T165A/M184V mutant; conditions: Human immunodeficiency virus 1
[23] = tested on: Human immunodeficiency virus 1; assay: Antiviral activity against wild-type HIV1 pNL4-3 infected in TZM-bl cells by luciferase assay; format: functional, organism-based; conditions: Human immunodeficiency virus 1, pNL4-3, TZM-bl
In short: (§2)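 TZM-bl cells (LTR-driven luciferase reporter) at 5 × 10^4 per well in RPMI 1640 with 10% dialyzed FBS. They were preincubated 16 h at 37°C with a range of 4′-Ed4T, d4T, 3TC or AZT, then infected with NL4-3-derived clones at MOI 0.01. After 72 h, lysates were read for luciferase, with uninfected background subtracted. EC50 is from % of no-drug signal, reported as mean ± SD of three experiments.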

[24] = tested on: Human immunodeficiency virus 1; assay: Antiviral activity against HIV1 pNL4-3 harboring Reverse transcriptase P119S/T165A mutant gene infected in TZM-bl cells after 72 hrs by luciferase assay; format: functional, organism-based; conditions: Human immunodeficiency virus 1, pNL4-3, TZM-bl; in short: as §2
[25] = tested on: Human immunodeficiency virus 1; assay: Antiviral activity against HIV1 pNL4-3 harboring Reverse transcriptase M184V mutant gene infected in TZM-bl cells after 72 hrs by luciferase assay; format: functional, organism-based; conditions: Human immunodeficiency virus 1, pNL4-3, TZM-bl; in short: as §2
[26] = tested on: Human immunodeficiency virus 1; assay: Antiviral activity against HIV1 pNL4-3 harboring Reverse transcriptase T165A mutant gene infected in TZM-bl cells after 72 hrs by luciferase assay; format: functional, organism-based; conditions: Human immunodeficiency virus 1, pNL4-3, TZM-bl; in short: as §2
[27] = tested on: Human immunodeficiency virus 1; assay: Antiviral activity against HIV1 pNL4-3 harboring Reverse transcriptase T165A/M184V mutant gene infected in TZM-bl cells after 72 hrs by luciferase assay; format: functional, organism-based; conditions: Human immunodeficiency virus 1, pNL4-3, TZM-bl; in short: as §2
[28] = tested on: Human immunodeficiency virus 1; assay: Antiviral activity against HIV1 pNL4-3 harboring Reverse transcriptase P119S/M184V mutant gene infected in TZM-bl cells after 72 hrs by luciferase assay; format: functional, organism-based; conditions: Human immunodeficiency virus 1, pNL4-3, TZM-bl; in short: as §2
[29] = tested on: Human immunodeficiency virus 1; assay: Antiviral activity against HIV1 pNL4-3 harboring Reverse transcriptase P119S mutant gene infected in TZM-bl cells after 72 hrs by luciferase assay; format: functional, organism-based; conditions: Human immunodeficiency virus 1, pNL4-3, TZM-bl; in short: as §2
[30] = tested on: Human immunodeficiency virus 1; assay: Antiviral activity against HIV1 pNL4-3 harboring Reverse transcriptase P119S/T165A/M184V mutant gene infected in TZM-bl cells after 72 hrs by luciferase assay; format: functional, organism-based; conditions: Human immunodeficiency virus 1, pNL4-3, TZM-bl; in short: as §2
[31] = tested on: Human immunodeficiency virus 1; assay: Antiviral activity against HIV1 pNL4-3 harboring chimeric pTKD infected in TZM-bl cells after 72 hrs by luciferase assay; format: functional, organism-based; conditions: Human immunodeficiency virus 1, pNL4-3, TZM-bl; in short: as §2

With “Human immunodeficiency virus type 1 reverse transcriptase (Human immunodeficiency virus 1) (from UniProt Q72547) P119S,M184V” the kcat/Km (10'-2/microM/s) [1] was 2.2, the Km [2] was 0.18 µM and the kcat [2] was 4 ×10⁻⁵ /s.
Work on “Human immunodeficiency virus type 1 reverse transcriptase (Human immunodeficiency virus 1) (from UniProt Q72547) T165A,M184V” yielded a kcat [3] of 1.4 ×10⁻⁵ /s and a kcat/Km (10'-2/microM/s) [4] of 1.3.
With Cc1cn([C@H]2C=C[C@@H](COP(=O)(O)OP(=O)(O)OP(=O)(O)O)O2)c(=O)[nH]c1=O [STAVUDINE TRIPHOSPHATE] the Ki/Km [5] was 2.7, the Ki [6] was 210 nM and the Ki/Km [7] was 5.3. For the same compound, the Ki [8] was 640 nM, the Ki/Km [9] was 6.6 and the Ki [10] was 1050 nM. For the same compound, the Ki [11] was 790 nM, the Ki/Km [12] was 5.3 and the Ki [13] was 630 nM. It also gave a Ki/Km [14] of 2.7, a Ki [15] of 480 nM and a Ki [16] of 370 nM. It also gave a Ki/Km [17] of 2.1, a Ki [18] of 300 nM and a Ki/Km [19] of 7. For the same compound, the Ki/Km [20] was 2.1.
Work on “Human immunodeficiency virus type 1 reverse transcriptase (Human immunodeficiency virus 1) (from UniProt Q72547) P119S,T165A,M184V” yielded a Km [21] of 0.15 µM, a kcat [21] of 9 ×10⁻⁵ /s and a kcat/Km (10'-3/microM/s) [22] of 6.
In the case of Cc1cn([C@H]2C[C@H](N=[N+]=[N-])[C@@H](CO)O2)c(=O)[nH]c1=O [ZIDOVUDINE], the EC50 [23] is reported as 23 nM, the EC50 [24] is reported as 26 nM and the EC50 [25] is reported as 11 nM. It also gave an EC50 [26] of 22 nM, an EC50 [27] of 24 nM and an EC50 [28] of 11 nM. The EC50 [29] was 17 nM, the EC50 [30] was 53 nM and the EC50 [31] was 8 nM.
In the case of Cc1cn([C@H]2C=C[C@@H](CO)O2)c(=O)[nH]c1=O [STAVUDINE], the EC50 [23] is reported as 1250 nM, the EC50 [24] is reported as 2480 nM and the EC50 [25] is reported as 1400 nM. The EC50 [26] was 1460 nM, the EC50 [27] was 1500 nM and the EC50 [28] was 1550 nM. For the same compound, the EC50 [29] was 1440 nM, the EC50 [30] was 1280 nM and the EC50 [31] was 1000 nM.

From ChEMBL document CHEMBL1649255, “Impact of novel human immunodeficiency virus type 1 reverse transcriptase mutations P119S and T165A on 4'-ethynylthymidine analog resistance profile” (Antimicrob Agents Chemother, 2009)
